Where no end group is shown, it is not given here. [ ]: non-standard residue; d: D form. Lys(Me2) = CN(C)CCCC[C@H](N)C(=O)O
Tests used:
[1] = target: T1, human 53BP1 tandem Tudor domain (Homo sapiens, UniProt Q12888); test: Binding of peptides to the 53BP1 tandem Tudor domain by tryptophan fluorescence; conditions: for decrease in binding affinity relative to p53K382me2: ratio of Kd values, 25°C (Fig. 2a, b; Fig. 3e)
Summary of the method: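 Synthetic Fmoc-made peptides were HPLC-purified. Intrinsic tryptophan fluorescence was measured at 25°C on 0.5 μM protein with increasing peptide, exciting at 295 nm and recording emission at 305–405 nm over three scans. Kd came from a nonlinear quadratic binding fit, averaged over three experiments ± SD.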

[2] = target: T1, human 53BP1 tandem Tudor domain; test: other fluorescence titration

Row | Compound | decrease in binding affinity relative to p53K382me2 ([1]; tryptophan fluorescence) | other results
1 | CSCC[C@H](NC(=O)[C@H](CC(C)C)NC(=O)[C@H](CCCCN(C)C)NC(=O)[C@H](CCCCN)NC(=O)[C@H](Cc1c[nH]cn1)NC(=O)[C@H](CCCNC(=N)N)NC(=O)[C@H](CO)NC(=O)[C@@H](N)[C@@H](C)O)C(=O)N[C@@H](Cc1ccccc1)C(=O)N[C@@H](CCCCN)C(=O)O [p53K382me2] |  | Kd [1]: 900 nM
2 | H4K20me2 peptide (15–23) (from UniProt P62805 16-24) |  | Kd [2]: 1300 nM
3 | p53H380AK382me2: p53K382me2 peptide (377–386) with His380 substituted with Ala (TSRAK[Lys(Me2)]LMFK) | 16 fold | 
4 | p53K370me2: p53 peptide (366–375) dimethylated at Lys370 (SSHL[Lys(Me2)]SKKGQ) | 22 fold | 
5 | p53K372me2: p53 peptide (367–377) dimethylated at Lys372 (SHLKS[Lys(Me2)]KGQST) | 22 fold | 
6 | p53K381AK382me2: p53K382me2 peptide (377–386) with Lys381 substituted with Ala (TSRHA[Lys(Me2)]LMFK) | 11 fold | 
7 | p53K382me2L383A: p53K382me2 peptide (377–386) with Leu383 replaced (TSRHK[Lys(Me2)]AMFK) |  | effect of residue replacement on the Kd relative to p53K382me2 (in words) ([1]; tryptophan fluorescence, 25°C (Fig. 2a)): virtually no effect
8 | unmodified p53 peptide: unmodified p53 peptide, residues 377–386 (TSRHKKLMFK; UniProt P04637 377-386, looked up, fragment) |  | association of 53BP1 tandem Tudor domain with peptide (in words) ([1]; Fig. 2a, measured by tryptophan fluorescence or Isothermal Titration Calorimetry): does not associate

— publication PMC2865857 (Journal of molecular biology, 2010)
